# Only some compounds are listed: those with a hit (about 3.5% of all), similar ones and a draw of the others.
# RGS4 pot: RGS4 potentiators or activators, primary screen, cell-based, HEK293 M3R inducible RGS4, calcium flux | B-score at 10 µM | AID 463111, 2010 | carbachol calcium flux Fluo4; hits give low values | actives 0.92% (n = 310,000);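 active = B-score of the integrated calcium signal more than 4 SD below the library mean, with starting fluorescence not abnormally high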;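 also: negative B-score means reduced calcium response which marks RGS4 activation or potentiation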
#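 System – HEK293 FlpIn-TREx cells, stable M3R, doxycycline-inducible RGS4 · Reagent – ECmax carbachol challenge · Times – compound preincubation 20 min at room temperature before agonist · Technique – Fluo4 fluorescence kinetic imaging of calcium · Measure – B score of integrated Fluo4 ratio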
# MrgX1 antagonist: antagonists of human MrgX1 receptor, primary screen, HEK293 cells, Fluo-4 calcium flux | actives 1.3% (n = 310,000) | BAM8-22 antagonism; hits give low values | AID 588676, 2011 | B-score at 10 µM | Mas-related G-protein coupled receptor member X1 (Homo sapiens), Q96LB2;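 active = calcium-response B-score plate-corrected more than 3 library SD below zero, starting fluorescence within 5 deviations, no agonist response on first addition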;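 also: peak minus trough fluorescence over baseline after final BAM8-22 challenge near maximal dose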
# Target sequence (Q96LB2 whole entry, looked up): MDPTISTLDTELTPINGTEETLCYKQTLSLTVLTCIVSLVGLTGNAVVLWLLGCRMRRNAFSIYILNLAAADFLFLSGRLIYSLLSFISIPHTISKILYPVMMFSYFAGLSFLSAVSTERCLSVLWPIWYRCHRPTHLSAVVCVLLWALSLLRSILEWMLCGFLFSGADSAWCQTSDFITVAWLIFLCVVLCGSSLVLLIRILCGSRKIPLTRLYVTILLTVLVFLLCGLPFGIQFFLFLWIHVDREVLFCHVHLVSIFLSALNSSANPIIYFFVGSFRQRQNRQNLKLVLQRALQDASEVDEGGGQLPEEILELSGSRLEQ
# RGS4 inh: RGS4 inhibitors, primary screen, cell-based, HEK293 M3R inducible RGS4, calcium flux; Regulator of G-protein signaling 4 (Homo sapiens), P49798; Fluo-4 calcium flux; hits give high values; triggered by carbachol at its EC20; B-score at 10 µM; actives 0.45% (n = 310,000);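 active = B-score, a plate-corrected calcium signal, over three deviations above library mean, with baseline fluorescence within five deviations of library mean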;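 also: RGS4 expression induced by doxycycline in cells with stable M3 receptor; B-score is computed from the integrated fluorescence ratio over baseline after carbachol; higher B-score means a larger calcium signal and so more RGS4 inhibition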
# MrgX1 agonist: agonists of human MrgX1 receptor, primary screen, HEK293 cells, Fluo-4 calcium flux; Fluo-4 calcium fluorescence, agonist mode; hits give high values; B-score at 10 µM; actives 0.44% (n = 310,000);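 active = calcium response B-score plate-corrected fluorescence ratio at least 3 library SD, with starting fluorescence B-score inside 5 SD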
#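 Assay system: stable human MrgX1 HEK293 cell line. Quantity: 15,000 cells per well. Schedule: cells plated overnight, dye loaded 0.5 h 37 °C, 0.5 h room temperature. Detection: Fluo-4 NW calcium-flux fluorescence, kinetic read. Read-out basis: peak-minus-minimum fluorescence over baseline, converted to B scores. Control set: positive and negative control wells on each plate.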
# MrgX1 PAM: positive allosteric modulators of MrgX1, primary screen, HEK293 cells, Fluo-4 calcium flux; AID 588675, 2011; B-score at 10 µM; FDSS; hits give high values; actives 0.63% (n = 310,000);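 active = plate-corrected calcium response at least 3 library SD above typical, normal starting fluorescence, not activating the receptor alone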;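 also: compound read alongside a low EC10 to EC30 dose of BAM8-22 agonist; peak minus trough fluorescence over baseline measured at the second addition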
# * = called active by the depositor; i = inactive; / = no result shown.
SMILES,RGS4 pot,MrgX1 antagonist,RGS4 inh,MrgX1 agonist,MrgX1 PAM
CC1CCCCC1NC(=O)CCNS(=O)(=O)c1ccc(Cl)cc1 (configuration not stated),i,i,i,i,i
CCC(C)(C)c1ccc(OCCCC[n+]2cccc(C)c2)c(C(C)(C)CC)c1,-8.1*,/,i,/,/
CCCN(C(=O)C1CCCN(c2ncnc3c2nc2n3CCCCC2)C1)c1ccc(F)cc1 (configuration not stated),i,i,i,i,i
CCNC(=O)/C(C#N)=C/c1c(N2CCN(c3cccc(Cl)c3)CC2)nc2c(C)cccn2c1=O,-11*,i,i,i,i
O=S(=O)([N-]c1nc2ccccc2nc1-[n+]1ccccc1)c1ccc(F)cc1,i,i,i,i,i
COc1ccc(/C=C2/SC(=O)N(NS(=O)(=O)c3ccccc3)C2=S)cc1OC,i,i,i,27*,i
CC(=O)c1ccc(N2CCN(C(=S)NCCCN(C)C)CC2)cc1,i,i,i,i,i
COc1ccc(Br)c(C(=O)N2CCN(S(=O)(=O)c3cccs3)CC2)c1,i,i,i,i,i
CN(C)NC(=S)Nc1ccc(Cl)cc1,i,-6*,i,i,i
CCOc1ccc(/C=C2\SC(=S)N(C(C(=O)O)c3ccccc3)C2=O)cc1OC (configuration not stated),i,i,i,i,i
c1ccc(COc2ccc(CNCc3cccs3)cc2)cc1,-8.3*,i,i,i,i
O=C(COC(=O)c1ccc(-c2ccc([N+](=O)[O-])cc2)o1)NC(=O)NC12CC3CC(CC(C3)C1)C2,i,i,i,i,i
Cc1ccccc1-c1cc(C(=O)Nc2sc(C)c(C)c2C(N)=O)c2ccccc2n1,i,i,6.2*,i,i
Cc1ccc(N/C(N)=N/c2nc3c(c(=O)[nH]2)CCCC3)c(C)c1,i,i,i,i,i
CCN(CC)CCOc1ncnc2c1oc1ccccc12,i,i,i,i,i
COc1ccc(NC(=O)CN(Cc2ccccc2)S(C)(=O)=O)c(OC)c1,i,i,i,i,i
Cc1cc(NC(=O)c2noc3c2CCc2ccccc2-3)no1,i,-7.4*,i,i,i
COc1ccc(NC(=O)CN(C)C(=O)CSCc2c(C)noc2C)cc1,i,i,i,i,i
O=C1/C(=C/c2cccs2)CCC/C1=C\c1cccs1,i,i,i,i,i
Clc1cccc(NCc2nnc(SCc3ccc(Cl)cc3Cl)o2)c1,-8.6*,i,i,i,i
CC(C)C(NC(=O)c1ccc(Cl)cc1)C(=O)NC1=NCCS1 (configuration not stated),i,i,i,i,i
CC[n+]1c(/C=C/N(C)c2ccccc2)oc2ccc(F)cc21,i,-4.7*,i,i,i
Cc1ccccc1-n1c(SCc2c(C)noc2C)nnc1-c1c[nH]c2ccccc12,i,-4.5*,i,i,i
O=C(CCc1nc2sc3c(c2c(=O)[nH]1)CCCC3)N1CCN(c2ccccc2)CC1,i,-7.2*,i,i,i
C[C@]12C(=O)N(c3ccc(Br)cc3)C(=O)N1[C@@H]1c3ccccc3OC[C@@H]1[C@H]2c1ccccc1,i,i,i,i,i
Cc1ccccc1CN1CCN(C(=O)c2cc(-c3ccncc3)nc3ccccc23)CC1,-7.1*,i,i,i,i
Clc1ccc(CN2CCc3c([nH]c4ccccc34)C2)cc1Cl,i,-4.6*,i,i,i
CCOc1ccc(CCNC(=O)COC(=O)/C=C/c2ccccc2OC)cc1OCC,i,i,i,i,16*
CCCCN(C(=O)c1cccc(S(=O)(=O)N2CCOCC2)c1)c1c(N)n(CCC)c(=O)[nH]c1=O,i,i,i,i,9.4*
N/C(=N\OC(=O)c1ccc(Cl)c(Cl)c1)c1cccc(CSc2ccccn2)c1,-7.5*,i,i,i,i

# Screening data deposited in PubChem BioAssay by Johns Hopkins Ion Channel Center.
